Data: ChEMBL document CHEMBL1121524, “Studies of hypolipidemic agents. 1. Synthesis and hypolipidemic activities of alkoxycinnamic acid derivatives” (1980)

Columns and labels:
Format in all cases: functional
Rattus norvegicus [1] = species on record: Rattus norvegicus; experiment: Tested for the hypolipidemic activity, expressed as percent decrease in serum cholesterol in rat, at dosage of 50 mg for 7 days
Method in brief: (§1)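 Male Sprague-Dawley rats, 4 weeks old, kept on CE-2 chow for at least 1 week, then grouped (generally five per group). Compound was mixed into CE-2 powder and fed ad libitum for the stated period; controls received plain CE-2 powder. Diet level is given as mg/100 g (mg%), about equal to mg/kg/day. Total serum cholesterol was measured by the Zak et al. method and reported as percent depression versus control group mean. Significance was p < 0.05.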

Rattus norvegicus [2] = species on record: Rattus norvegicus; experiment: Hypolipidemic activity expressed as percentage decrease in triglyceride in rat, at dosage of 50 mg for 7 days
Method in brief: as §1, with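 “triglyceride” for “cholesterol”, “Ryan and Rasho” for “Zak et al.”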

Rattus norvegicus [3] = species on record: Rattus norvegicus; experiment: Hypolipidemic activity, expressed as percent decrease in serum cholesterol in rat, at dosage of 100 mg for 7 days by Zak et al method; method in brief: as §1
Rattus norvegicus [4] = experiment: In vivo hypolipidemic activity, expressed as percent decrease in Triglyceride in rat, at dosage of 100 mg for 7 days.
Method in brief: as §1, with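 “triglyceride” for “cholesterol”, “Ryan and Rasho” for “Zak et al.”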

Row | Compound | Decrease (Rattus norvegicus [1]) [%] | Decrease (Rattus norvegicus [2]) [%] | Decrease (Rattus norvegicus [3]) [%] | Decrease (Rattus norvegicus [4]) [%]
1 | CCCCCCCCCCCCCCOc1ccc(/C=C(\C)C(=O)OCC(COC(=O)c2cccnc2)OC(=O)c2cccnc2)cc1 (stereo unspecified) | 7 | 17 | – | –
2 | CCCCCCCCCCCCCCOc1cccc(/C=C(\C)C(=O)O)c1 | -1 | -11 | – | –
3 | CCCCCCCCCCCCCCOc1ccc(/C(C)=C/C(=O)O)cc1 | 5 | 41 | – | –
4 | CCCCCCCCCCCCOc1ccc(/C=C/C(=O)OCCCl)cc1 | 16 | 46 | – | –
5 | CCCCCCCCOc1ccc(/C=C/C(=O)OCCCl)cc1 | – | – | 5 | –
6 | CCCCCCCCCCCCCCCCCCOc1ccc(/C=C/C(=O)O)cc1 | 0 | 9 | – | –
7 | CCCCCCCCCCCCOc1ccc(/C=C(\C)C(=O)OCC2COC(C)(C)O2)cc1 (stereo unspecified) | 16 | 41 | – | –
8 | CCCCCCCCCCCCCCOc1ccc(/C=C/C(=O)O)cc1 | 7 | 0 | – | –
9 | CCCCCCCCOc1ccc(/C=C/C(=O)OCCOC(=O)/C=C/c2ccc(OCCCCCCCC)cc2)cc1 | 4 | 9 | – | –
10 | CCCCCCCCCCCCCCOc1ccc(/C=C/C(=O)OCCO)cc1 | 10 | 24 | – | –
11 | CCCCCCCCCCCCOc1ccc(/C=C(\C)C(=O)OCc2cccnc2)cc1 | 24 | 60 | – | –
12 | CCCCCCCCCCCCCCOc1ccc(/C=C(\C)C(=O)OCC2COC(C)(C)O2)cc1 (stereo unspecified) | 9 | 2 | – | –
13 | C/C(=C\c1ccc(-c2ccc(Cl)cc2)cc1)C(=O)OCC(O)CO (stereo unspecified) | 11 | 18 | – | –
14 | CCCCCCCCCCCCCOc1ccc(/C=C(\C)C(=O)O)cc1 | 13 | -4 | – | –
15 | CCCCCCCCCCCCOc1ccc(/C=C/C(=O)OCC(O)CO)cc1 (stereo unspecified) | 17 | 38 | – | –
16 | CCCCCCCCCCCCOc1ccc(/C=C/C(=O)O)cc1 | 15 | 52 | – | –
17 | CCCCCCCCCCCCCCCCOc1ccc(/C=C/C(=O)OCCBr)cc1 | – | – | 7 | 6
18 | CCCCCCCCCCCCCCCCCCOc1ccc(/C=C/C(=O)OCCCCl)cc1 | 9 | 3 | – | –
19 | CCCCCCCCCCOc1ccc(/C=C(\C)C(=O)OCC(O)CO)cc1 (stereo unspecified) | 10 | 52 | – | –
20 | CCCCCCCCCCCCCOc1ccc(/C=C(\C)C(=O)OCC(O)CO)cc1 (stereo unspecified) | 30 | 53 | – | –

Row | Compound | Decrease (Rattus norvegicus [1]) [%] | Decrease (Rattus norvegicus [2]) [%] | Decrease (Rattus norvegicus [3]) [%] | Decrease (Rattus norvegicus [4]) [%]
21 | COc1ccc(/C=C/C(=O)OCCCl)cc1 | – | – | 0 | –
22 | CCCCCCCCCCCCCCOc1ccc(/C=C(\C)C(=O)OC)cc1 | 10 | 44 | – | –
23 | CCCCCCCCCCOc1ccc(/C=C/C(=O)O)cc1 | 9 | 18 | – | –
24 | CCCCCCCCCCCCCCOc1ccc(/C=C(\C)C(=O)OCC(O)COC(=O)c2cccnc2)cc1 (stereo unspecified) | 4 | 33 | – | –
25 | CCCCCCCCCCCCOc1ccc(/C=C(\C)C(=O)OCCCl)cc1 | 21 | 42 | – | –
26 | C=C(C)C(=O)OCCOC(=O)/C=C/c1ccc(OCCCCCCCCCCCC)cc1 | 13 | 34 | – | –
27 | C=C(C)C(=O)OCCOC(=O)/C=C/c1ccc(OCCCC)cc1 | 9 | 17 | – | –
28 | CCCCCCCCCCCCCCCCCCOc1ccc(/C=C(\C)C(=O)OCCCCl)cc1 | 0 | 11 | – | –
29 | CCCCCCCCCCCCCCCCCCOc1ccc(/C=C(\C)C(=O)OCCCO)cc1 | 13 | 14 | – | –
30 | C=CC(=O)OCCOC(=O)/C=C/c1ccc(OCCCCCCCCCCCCCCCC)cc1 | – | – | 6 | –
31 | C/C(=C\c1ccc(-c2ccccc2)cc1)C(=O)OCC(O)CO (stereo unspecified) | 16 | -17 | – | –
32 | CCCCCCCCCCCCCCCCOC(=O)/C=C/c1ccc(OCCCCCCCCCCCCCCCC)cc1 | 11 | 27 | – | –
33 | CCCCCCCCCCOc1ccc(/C=C/C(=O)OCC(O)CO)cc1 (stereo unspecified) | -3 | 14 | – | –
34 | C=C(C)C(=O)OCCOC(=O)/C=C(\C)c1ccc(OCCCCCCCCCCCCCCCC)cc1 | – | – | 11 | 12
35 | C=COC(=O)/C=C/c1ccc(OCCCCCCCC)cc1 | – | – | -6 | –
36 | CCCCCCCCCCCCCCCCOc1ccc(/C=C(\C)C(=O)OCC2COC(C)(C)O2)cc1 (stereo unspecified) | 1 | 3 | – | –
37 | CCCCCCCCOc1ccc(/C=C(\C)C(=O)OCC(O)CO)cc1 (stereo unspecified) | 8 | 21 | – | –
38 | CCCCCCCCCCCCCCCCOc1ccc(/C=C/C(=O)OCC(COC(=O)CCC)OC(=O)CCC)cc1 (stereo unspecified) | 8 | 36 | – | –
39 | CCCCCCCCCCCCCCOc1ccc(/C=C(\C)C(=O)OCCOC(=O)/C(C)=C/c2ccc(OCCCCCCCCCCCCCC)cc2)cc1 | -1 | -9 | – | –
40 | CCCCCCCCOc1ccc(/C=C(\C)C(=O)OCc2ccccc2)cc1 | 5 | 18 | – | –

Row | Compound | Decrease (Rattus norvegicus [1]) [%] | Decrease (Rattus norvegicus [2]) [%] | Decrease (Rattus norvegicus [3]) [%] | Decrease (Rattus norvegicus [4]) [%]
41 | CCCCCCCCCCCCCCCCCCOc1ccc(/C=C(\C)C(=O)OCC(O)CO)cc1 (stereo unspecified) | -1 | 3 | – | –
42 | CCCCCCCCCCCCCCOc1ccc(/C=C(\C)C(=O)OCC(O)COC(=O)/C(C)=C/c2ccc(OCCCCCCCCCCCCCC)cc2)cc1 (stereo unspecified) | 6 | 6 | – | –
43 | CCCCCCCCCCCCOc1ccc(/C=C(\C)C(=O)OCC(COC(=O)c2ccccc2)OC(=O)c2ccccc2)cc1 (stereo unspecified) | 3 | 47 | – | –
44 | CCCCCCCCCCCCCCOc1ccc(/C=C(\C)C(=O)OCC(COC(C)=O)OC(C)=O)cc1 (stereo unspecified) | 4 | 41 | – | –
45 | CCCCCCCCCCCCCCOc1ccc(/C=C/C(=O)OCC(O)CO)cc1 (stereo unspecified) | 26 | 24 | – | –
46 | CCCCCCCCCCCCCCOc1ccc(/C=C(\C)C(=O)OC(CO)CO)cc1 | 9 | 38 | – | –
47 | CCCCCCCCCCOc1ccc(/C=C(\C)C(=O)O)cc1 | 16 | 43 | – | –
48 | CCCCCCCCCCCCCCOc1ccc(/C=C/C(=O)OCCCl)cc1 | 11 | -1 | – | –
49 | CCCCCCCCOc1ccc(/C=C(\C)C(=O)O)cc1 | 10 | 8 | – | –
50 | CCCCCCCCCCCCCCOc1ccccc1/C=C(\C)C(=O)O | -9 | 7 | – | –
51 | CCCCCCCCCCCCCCCCOc1ccc(/C=C(\C)C(=O)Oc2ccccc2)cc1 | 12 | 46 | – | –
52 | O=C(/C=C/c1ccc(OCc2ccccc2)cc1)OCCCl | – | – | -3 | –
53 | CCCCCCCCCCCCCCCCCCOc1ccc(/C=C(\C)C(=O)O)cc1 | -12 | -54 | – | –
54 | CCCCCCCCCCCCOc1ccc(/C=C(\C)C(=O)OCCS(=O)(=O)[O-])cc1.[Na+] | 27 | 63 | – | –
55 | CCCCCCCCCCCCCCCCOc1ccc(/C=C(\C)C(=O)OCC(COC(=O)/C(C)=C/c2ccc(OCCCCCCCCCCCCCCCC)cc2)OC(=O)/C(C)=C/c2ccc(OCCCCCCCCCCCCCCCC)cc2)cc1 (stereo unspecified) | 0 | 9 | – | –
56 | C=C(C)C(=O)OCCOC(=O)/C(C)=C/c1ccc(OCCCCCCCCCCCC)cc1 | 17 | 43 | – | –
57 | CCCCCCCCCCCCCCOc1ccc(/C=C(\C)C(=O)OCCN(C)C)cc1.Cl | 8 | 35 | – | –
58 | CCCCCCCCCCCCCCOc1ccc(/C=C(\C)C(=O)OCC(O)CO)cc1 (stereo in doubt; 98) | -2 | 9 | – | –
